Measured values: paper PMC10563180 (Current cancer drug targets, 2020)
Read-outs that look alike come from different tables or passages of the source.

Columns and labels:
[1] = target: FLT1/VEGFR1 (Homo sapiens, UniProt P17948); test: Recombinant kinase 33P-ATP activity assay; type: biochemical
[2] = system: HEK293 cells; test: FACS analysis of cell cycle distribution; type: cell-based, human; conditions: 48 hours
How it was run: (§1)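 Cells treated with test compound at several concentrations for 48 h. 1×10^6 cells trypsinized, washed in PBS and resuspended in 1% BSA/PBS. Fixed in 3 volumes of −20 °C ethanol for ≥1 h, washed twice, then stained ≥3 h at 4 °C at ~1×10^6 cells/ml in PI (50μg/ml), RNase A (0.5μg/ml) and 3.8mM sodium citrate. Flow cytometry, excitation 535nm, emission 617nm, ≥10,000 cells/sample.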

[3] = target: PDGFrb (Homo sapiens, UniProt P09619); test: Recombinant kinase 33P-ATP activity assay; type: biochemical
PDGFrb, sequence (P09619 33-1106): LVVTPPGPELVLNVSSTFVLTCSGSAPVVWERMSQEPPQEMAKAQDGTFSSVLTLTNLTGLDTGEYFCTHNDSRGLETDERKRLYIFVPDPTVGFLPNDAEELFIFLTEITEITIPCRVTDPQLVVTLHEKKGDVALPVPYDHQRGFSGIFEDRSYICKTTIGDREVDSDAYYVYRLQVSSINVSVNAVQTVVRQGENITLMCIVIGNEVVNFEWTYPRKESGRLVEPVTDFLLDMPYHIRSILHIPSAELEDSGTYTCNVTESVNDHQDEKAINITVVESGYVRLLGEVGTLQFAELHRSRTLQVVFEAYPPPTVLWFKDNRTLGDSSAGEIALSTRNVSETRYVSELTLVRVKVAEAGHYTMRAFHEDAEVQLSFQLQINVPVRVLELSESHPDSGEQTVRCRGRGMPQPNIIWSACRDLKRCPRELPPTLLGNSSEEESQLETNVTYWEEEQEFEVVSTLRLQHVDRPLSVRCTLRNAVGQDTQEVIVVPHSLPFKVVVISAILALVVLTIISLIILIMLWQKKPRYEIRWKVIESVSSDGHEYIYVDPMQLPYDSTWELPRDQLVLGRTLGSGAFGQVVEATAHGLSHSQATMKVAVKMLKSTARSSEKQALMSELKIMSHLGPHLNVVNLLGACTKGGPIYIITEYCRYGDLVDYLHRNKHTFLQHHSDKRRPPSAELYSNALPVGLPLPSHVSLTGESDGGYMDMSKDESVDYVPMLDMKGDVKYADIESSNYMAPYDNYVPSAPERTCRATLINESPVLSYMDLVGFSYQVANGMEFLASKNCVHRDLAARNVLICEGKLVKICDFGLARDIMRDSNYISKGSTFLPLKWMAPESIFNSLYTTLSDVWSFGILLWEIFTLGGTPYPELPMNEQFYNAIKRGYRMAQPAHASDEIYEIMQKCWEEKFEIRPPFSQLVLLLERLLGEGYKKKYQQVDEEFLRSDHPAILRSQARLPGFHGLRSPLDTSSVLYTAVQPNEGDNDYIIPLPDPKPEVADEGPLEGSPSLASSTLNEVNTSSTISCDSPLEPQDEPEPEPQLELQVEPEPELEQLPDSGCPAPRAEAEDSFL

[4] = system: colon and glioma cells; test: FACS analysis of cell cycle distribution; type: cell-based; conditions: all the cell lines, low concentrations, 48 hours
How it was run: as §1

[5] = system: C6 cells; test: Western blot of signaling proteins; type: cell-based, rat; conditions: 48 hours
How it was run: (§2)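 Cells exposed to indicated concentrations of test compound for 48 h. Harvested by trypsin/EDTA, lysed 15 min on ice in M-PER with protease inhibitors (10^7 cells/ml), cleared at 17000rpm for 30 min. Protein measured by Bradford; 30μg resolved by SDS-PAGE onto PVDF. Blocked in 5% milk/TBST; primary antibodies overnight at 4°C, HRP secondaries 1 h at room temperature; ECL detection with β-tubulin loading control.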

[6] = target: ERBB2/HER2 (Homo sapiens, UniProt P04626); test: Recombinant kinase 33P-ATP activity assay; type: biochemical
[7] = system: DLD1 cells; test: Western blot of signaling proteins; type: cell-based, human; conditions: 48 hours, different concentrations
[8] = target: EGFr (Homo sapiens, UniProt P00533); test: Recombinant kinase 33P-ATP activity assay; type: biochemical
EGFr, sequence (P00533 25-1210): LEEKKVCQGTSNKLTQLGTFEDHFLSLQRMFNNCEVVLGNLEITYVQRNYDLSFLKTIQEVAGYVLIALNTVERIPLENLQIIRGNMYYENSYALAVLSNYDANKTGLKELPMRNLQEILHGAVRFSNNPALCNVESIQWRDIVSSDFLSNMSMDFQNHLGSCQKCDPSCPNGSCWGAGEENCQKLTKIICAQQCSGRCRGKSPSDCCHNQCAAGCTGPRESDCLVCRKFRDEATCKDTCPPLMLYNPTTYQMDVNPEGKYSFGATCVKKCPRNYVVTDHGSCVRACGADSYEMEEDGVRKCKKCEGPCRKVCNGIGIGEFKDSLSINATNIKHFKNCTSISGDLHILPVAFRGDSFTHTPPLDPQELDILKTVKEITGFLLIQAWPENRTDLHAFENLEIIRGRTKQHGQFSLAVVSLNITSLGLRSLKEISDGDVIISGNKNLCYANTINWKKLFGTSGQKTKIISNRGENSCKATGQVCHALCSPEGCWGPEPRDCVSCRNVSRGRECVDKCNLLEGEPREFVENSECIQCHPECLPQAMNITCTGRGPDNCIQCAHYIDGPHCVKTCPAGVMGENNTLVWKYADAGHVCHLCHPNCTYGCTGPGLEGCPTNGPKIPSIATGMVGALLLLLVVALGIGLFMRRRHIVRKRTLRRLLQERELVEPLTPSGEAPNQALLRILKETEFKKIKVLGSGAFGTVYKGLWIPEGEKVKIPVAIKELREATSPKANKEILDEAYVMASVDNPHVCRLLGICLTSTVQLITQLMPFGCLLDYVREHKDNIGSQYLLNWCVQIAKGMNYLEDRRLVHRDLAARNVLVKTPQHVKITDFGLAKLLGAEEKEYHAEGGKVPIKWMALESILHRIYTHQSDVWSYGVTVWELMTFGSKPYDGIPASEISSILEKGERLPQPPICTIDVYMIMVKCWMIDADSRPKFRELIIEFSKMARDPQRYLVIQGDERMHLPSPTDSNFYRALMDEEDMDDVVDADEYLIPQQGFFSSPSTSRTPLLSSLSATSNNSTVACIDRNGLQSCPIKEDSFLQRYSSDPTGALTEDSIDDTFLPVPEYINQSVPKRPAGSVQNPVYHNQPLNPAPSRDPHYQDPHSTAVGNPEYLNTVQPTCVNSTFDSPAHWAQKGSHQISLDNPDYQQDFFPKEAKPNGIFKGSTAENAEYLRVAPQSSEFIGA

[9] = target: FGFR2 (Homo sapiens, UniProt P21802); test: Recombinant kinase 33P-ATP activity assay; type: biochemical
FGFR2, sequence (P21802 22-821): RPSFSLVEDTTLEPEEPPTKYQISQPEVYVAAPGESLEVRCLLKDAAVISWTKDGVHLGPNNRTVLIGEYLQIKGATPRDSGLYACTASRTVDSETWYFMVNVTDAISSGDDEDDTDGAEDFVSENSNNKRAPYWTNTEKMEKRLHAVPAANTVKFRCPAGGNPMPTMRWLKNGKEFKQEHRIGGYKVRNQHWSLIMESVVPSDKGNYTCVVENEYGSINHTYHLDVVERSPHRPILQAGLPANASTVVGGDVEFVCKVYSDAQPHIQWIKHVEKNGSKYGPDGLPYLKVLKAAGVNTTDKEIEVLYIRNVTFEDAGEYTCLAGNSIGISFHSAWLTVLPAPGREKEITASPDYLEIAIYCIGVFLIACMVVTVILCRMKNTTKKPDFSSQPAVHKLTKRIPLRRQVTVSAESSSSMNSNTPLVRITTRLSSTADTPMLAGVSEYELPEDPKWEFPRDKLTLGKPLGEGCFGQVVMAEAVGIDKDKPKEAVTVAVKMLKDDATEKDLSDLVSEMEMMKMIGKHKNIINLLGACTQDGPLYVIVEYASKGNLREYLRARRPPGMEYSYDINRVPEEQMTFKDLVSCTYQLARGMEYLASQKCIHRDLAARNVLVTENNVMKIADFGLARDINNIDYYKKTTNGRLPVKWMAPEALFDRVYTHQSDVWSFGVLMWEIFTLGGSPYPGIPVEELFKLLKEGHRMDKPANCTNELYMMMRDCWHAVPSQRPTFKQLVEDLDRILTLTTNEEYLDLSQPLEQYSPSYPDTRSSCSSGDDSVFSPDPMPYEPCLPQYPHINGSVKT

[10] = target: KDR/VEGFR2 (Homo sapiens, UniProt P35968); test: Recombinant kinase 33P-ATP activity assay; type: biochemical
[11] = system: HCT116 cells; test: Western blot of signaling proteins; type: cell-based, human; conditions: 48 hours, different concentrations
[12] = system: GPCR pathway genes in C6, HCT116, DLD1 and Difi cells; test: GPCR signaling pathway profiling by real-time PCR; type: cell-based; conditions: 5μM, 48 hours, all 4 cell lines
How it was run: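 Total RNA taken from C6, DLD1, HCT116 and Difi cells treated with or without 5μM test compound for 48 h, then reverse transcribed. DLD1 cDNA screened on an 82-gene human GPCR-pathway qPCR array, with control and treated expression compared by subtraction. Hits confirmed in C6 and the three colon lines by SYBR Green real-time PCR with primers in different coding regions.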

[13] = system: Difi cells; test: Caspase 3/7 activity assay; type: cell-based, human; conditions: 24 hours treatment, compared with Cetuximab
How it was run: (§3)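 Cells grown in DMEM with 10% FBS and penicillin/streptomycin at 37°C, 5% CO2, then seeded at 1×10^4 per well. […] Caspase 3/7 read by caspase-Glo, normalized to each line's untreated control (=1); mean of 6 wells ± standard deviation.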

[14] = target: PDGFRa (Homo sapiens, UniProt P16234); test: Recombinant kinase 33P-ATP activity assay; type: biochemical
PDGFRa, sequence (P16234 24-1089): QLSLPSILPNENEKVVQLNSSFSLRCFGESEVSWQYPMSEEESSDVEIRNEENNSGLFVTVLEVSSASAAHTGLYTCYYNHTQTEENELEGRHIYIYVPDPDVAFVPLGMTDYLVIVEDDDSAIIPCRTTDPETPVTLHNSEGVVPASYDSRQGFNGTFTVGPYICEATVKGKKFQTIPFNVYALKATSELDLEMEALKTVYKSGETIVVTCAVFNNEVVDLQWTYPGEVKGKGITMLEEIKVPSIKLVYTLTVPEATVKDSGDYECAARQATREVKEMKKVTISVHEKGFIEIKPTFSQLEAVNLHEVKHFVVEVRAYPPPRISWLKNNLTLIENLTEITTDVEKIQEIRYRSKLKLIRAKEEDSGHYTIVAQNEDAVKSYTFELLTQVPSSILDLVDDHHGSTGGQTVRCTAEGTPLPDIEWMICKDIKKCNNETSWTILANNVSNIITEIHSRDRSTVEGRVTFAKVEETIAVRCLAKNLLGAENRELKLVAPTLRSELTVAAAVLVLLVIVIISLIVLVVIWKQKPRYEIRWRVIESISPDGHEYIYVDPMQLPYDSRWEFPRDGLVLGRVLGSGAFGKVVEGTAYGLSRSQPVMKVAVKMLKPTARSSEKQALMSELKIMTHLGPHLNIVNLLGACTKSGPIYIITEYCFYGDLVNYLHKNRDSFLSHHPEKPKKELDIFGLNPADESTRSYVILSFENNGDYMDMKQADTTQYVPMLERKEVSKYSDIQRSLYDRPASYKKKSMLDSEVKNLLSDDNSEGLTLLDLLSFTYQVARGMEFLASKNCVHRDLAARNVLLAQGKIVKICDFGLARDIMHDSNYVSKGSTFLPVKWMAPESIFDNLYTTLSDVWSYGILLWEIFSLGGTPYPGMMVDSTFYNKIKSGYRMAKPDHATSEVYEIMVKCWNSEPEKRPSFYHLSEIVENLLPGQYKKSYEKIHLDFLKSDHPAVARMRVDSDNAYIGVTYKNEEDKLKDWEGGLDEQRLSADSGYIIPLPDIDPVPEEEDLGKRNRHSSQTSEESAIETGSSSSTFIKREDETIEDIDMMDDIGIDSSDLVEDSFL

[15] = target: c-Src (Homo sapiens, UniProt P12931); test: Recombinant kinase 33P-ATP activity assay; type: biochemical
c-Src, sequence (P12931 whole entry): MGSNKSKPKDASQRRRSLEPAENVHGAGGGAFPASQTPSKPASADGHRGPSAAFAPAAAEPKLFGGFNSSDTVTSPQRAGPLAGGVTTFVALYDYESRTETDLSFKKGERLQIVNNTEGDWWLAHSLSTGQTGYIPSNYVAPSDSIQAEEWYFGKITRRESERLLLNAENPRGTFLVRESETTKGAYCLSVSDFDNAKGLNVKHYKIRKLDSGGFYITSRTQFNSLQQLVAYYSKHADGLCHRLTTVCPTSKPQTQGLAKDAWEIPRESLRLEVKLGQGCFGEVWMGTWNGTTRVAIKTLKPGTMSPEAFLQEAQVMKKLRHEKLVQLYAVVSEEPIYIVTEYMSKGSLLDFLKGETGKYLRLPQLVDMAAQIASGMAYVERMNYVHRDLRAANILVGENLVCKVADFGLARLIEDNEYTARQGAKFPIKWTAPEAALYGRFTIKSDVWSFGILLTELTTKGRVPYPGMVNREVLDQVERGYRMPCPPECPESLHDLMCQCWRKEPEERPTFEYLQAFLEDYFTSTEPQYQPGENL

[16] = target: CDK2/cyclin A (Homo sapiens, UniProt P24941); test: Recombinant kinase 33P-ATP activity assay; type: biochemical
[17] = system: HEK293 cells; test: Caspase 3/7 activity assay; type: cell-based, human; conditions: 24 hours treatment, 0.2, 1 and 5μM
How it was run: as §3

[18] = system: C6 cells; test: Cell growth inhibition; type: cell-based, rat; conditions: through apoptosis
[19] = system: C6 cells; test: Caspase 3/7 activity assay; type: cell-based, rat; conditions: 24 hours treatment, any of the tested concentrations
[20] = system: HEK293 cells; test: Western blot of signaling proteins; type: cell-based, human; conditions: 48 hours
How it was run: as §2

[21] = system: DLD1 cells; test: Cell growth inhibition; type: cell-based, human; conditions: through apoptosis; more effective toward DLD1 cells
[22] = system: DLD1 cells; test: Caspase 3/7 activity assay; type: cell-based, human; conditions: 24 hours treatment, 0.2, 1 and 5μM
How it was run: as §3

[23] = system: HCT116 cells; test: Caspase 3/7 activity assay; type: cell-based, human; conditions: 24 hours treatment, up to 5μM
How it was run: as §3

[24] = target: FGFR1 (Homo sapiens, UniProt P11362); test: Recombinant kinase 33P-ATP activity assay; type: biochemical
[25] = read-out: % Enzyme Activity (Relative to DMSO Controls – 100%) Data 1
[26] = read-out: % Enzyme Activity (Relative to DMSO Controls – 100%) Data 2

remaining activity at 1 µM [1, 25]: 100%
remaining activity at 1 µM [1, 26]: 99.8%
remaining activity at 1 µM [3, 25]: 100%
remaining activity at 1 µM [3, 26]: 99.9%
remaining activity at 1 µM [6, 25]: 99.3%
remaining activity at 1 µM [6, 26]: 98.2%
effects on EGFr kinase activity ([8]; 1μM): minimal effects
remaining activity at 1 µM [8, 25]: 99.1%
remaining activity at 1 µM [8, 26]: 97.8%
remaining activity at 1 µM [9, 25]: 96.1%
remaining activity at 1 µM [9, 26]: 94.9%
remaining activity at 1 µM [10, 25]: 98.3%
remaining activity at 1 µM [10, 26]: 98%
remaining activity at 1 µM [14, 25]: 96.3%
remaining activity at 1 µM [14, 26]: 96.2%
remaining activity at 1 µM [15, 25]: 99.2%
remaining activity at 1 µM [15, 26]: 99%
inhibition on CDK2 ([16]; 1μM): 6%
remaining activity at 1 µM [16, 25]: 94.4%
remaining activity at 1 µM [16, 26]: 94.2%
inhibition at 1 µM ([16]; read-out: inhibition on CDK2, 1μM): 5 to 6%
remaining activity at 1 µM [24, 25]: 107%
remaining activity at 1 µM [24, 26]: 104%
Compound: CCn1c2ccccc2c2cc(N/N=C3/C(=O)NN=C3C)ccc21 [VUGX01, (4E)-4-[2-(9-ethyl-9H-carbazol-3-yl)hydrazin-1-ylidene]-3-methyl-4,5-dihydro-1H-pyrazol-5-one]
cell cycle distribution ([2]; 5μM): shifts the cell population from G1 to G2 phase
cell death (cells in sub G0 phase) [2]: noticeable amount of cell death
effects on G1 or G2/M phases [4]: minimal effects
phosphorylation of AKT at serine 473 [5]: minor increase
p-c-raf (Ser259) and map2k level [7]: increased at low concentrations and decreased at high concentrations
p-c-raf (Ser259) and map2k level [11]: increased at low concentrations and decreased at high concentrations
expression of AGT, AGTR1, AGTR2, GCGR, MMP9, PIK3CG, PTGS2, SCTR, TSHR [12]: elevated
caspase activation [13]: less potent but is effective
caspase 3/7 activation [17]: only slight activation
cell growth [18]: can inhibit the growth
caspase activation [19]: effectively activate
effect on tested proteins (p-c-raf, map2k, AKT, p-AKT) [20]: no effect
cell growth [21]: can inhibit the growth
caspase 3/7 activation [22]: greatly activate
caspase 3/7 activation [23]: minimal effect
